Experiment [1] has as its system Pseudomonas aeruginosa. Description: Tested in vivo against Pseudomonas aeruginosa E-2 in mice after peroral dose of drug with 0.5% sodium carboxy methyl cellulose. Type of experiment: functional. The following applies: po. Put shortly: (§1)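 Mice infected, then given compound orally 1 h post-infection as a suspension in 0.5% sodium CMC. ED50 calculated from cumulative mortality on day 7 post-infection by shortened Weil method.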

In experiment [2] the test system is Staphylococcus epidermidis. Description: Tested in vitro against Staphylococcus epidermidis IAM12896 by agar dilution method. Type of experiment: functional. In short, it runs like this: (§2)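 MIC by 2-fold agar dilution on Mueller–Hinton agar (footnote says sensitivity test agar).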
Experiment [3] concerns Staphylococcus aureus. Nature of the experiment: Tested in vitro against Staphylococcus aureus IID803 by agar dilution method. Type of experiment: functional. In short, it runs like this:
as §2
(In general: In agar dilution the substance is mixed into plates at graded concentrations.)

For experiment [4], the system named is Staphylococcus aureus. Nature of the experiment: Tested in vivo against Staphylococcus aureus IID803 in mice after peroral dose of drug with 0.5% sodium carboxy methyl cellulose. The experiment is classed as functional. As to conditions: po. Put shortly:
as §1

Experiment [5] relates to Pseudomonas aeruginosa. Description: Tested in vitro against Pseudomonas aeruginosa E-2 by agar dilution method. The experiment is classed as functional. In short, it runs like this: as §2
The subject of another experiment is Escherichia coli. Nature of the experiment: Tested in vitro against Escherichia coli NIHJ JC-2 by agar dilution method. Type of experiment: functional. Put shortly:
as §2

The test system of another experiment is Proteus vulgaris. Description: Tested in vitro against Proteus vulgaris OX-19 by agar dilution method. Type of experiment: functional. Put shortly: as §2
A further experiment relates to Salmonella typhimurium. Nature of the experiment: Tested in vitro against Salmonella Typhimurium IID971 by agar dilution method. The experiment is classed as functional, Salmonella enterica subsp. enterica serovar Typhimurium. The following applies: Salmonella enterica. Put shortly:
as §2

A further experiment deals with Bacillus subtilis. Description: Tested in vitro against Bacillus subtilis ATCC 6633 by agar dilution method. Type of experiment: functional. Put shortly:
as §2

A further experiment deals with Serratia marcescens. Nature of the experiment: Tested in vitro against Serratia marcescens IAM1184 by agar dilution method. Type of experiment: functional. In short, it runs like this: as §2
Experiment [6] has as its system Pseudomonas aeruginosa. Nature of the experiment: Tested in vitro against Pseudomonas aeruginosa IFO3445 by agar dilution method. Type of experiment: functional. In short, it runs like this:
as §2

The test system of a further experiment is Klebsiella pneumoniae. Description: Tested in vitro against Klebsiella pneumoniae PCI-602 by agar dilution method. The experiment is classed as functional. Put shortly: as §2
The test system of experiment [7] is Staphylococcus aureus. Description: Tested in vitro against Staphylococcus aureus FDA209P JC-1 by agar dilution method. Type of experiment: functional. In short, it runs like this:
as §2

This note sets out measurements from ChEMBL document CHEMBL1126799, “Synthesis of antimicrobial agents. 5. In vivo metabolism of 7-(4-hydroxypiperazin-1-yl)quinolones” (1993).

Values after ≈ are worked out from the molar mass of the structure shown.

Take `CC1CN(c2c(F)cc3c(=O)c(C(=O)O)cn(C4CC4)c3c2F)CC(C)N1` (stereo unspecified): the results for the ED50 in the experiment with Pseudomonas aeruginosa [1] and in the experiment with Staphylococcus aureus [4] were 11.7 mg/kg and 2.21 mg/kg, respectively. Also, the MIC – broadly, the lowest concentration found to suppress growth – in experiment [2] came out at 0.78 µg/mL (≈ 2.07 µM); in the experiment with Staphylococcus aureus [3], 0.39 µg/mL (≈ 1.03 µM); with Pseudomonas aeruginosa [5], 3.13 µg/mL (≈ 8.29 µM); with Escherichia coli, 0.1 µg/mL (≈ 0.265 µM); in the experiment on Proteus vulgaris it was 0.1 µg/mL (≈ 0.265 µM); in the experiment on Salmonella typhimurium, 0.1 µg/mL (≈ 0.265 µM). Also, the MIC against Bacillus subtilis came out at 0.1 µg/mL (≈ 0.265 µM); in the experiment on Serratia marcescens it was 0.78 µg/mL (≈ 2.07 µM); against Pseudomonas aeruginosa [6] it was 3.13 µg/mL (≈ 8.29 µM); against Klebsiella pneumoniae, 0.025 µg/mL (≈ 0.0662 µM); in the experiment on Staphylococcus aureus [7], 0.39 µg/mL (≈ 1.03 µM).
For the compound `O=C(O)c1cn(C2CC2)c2c(F)c(N3CCNCC3)c(F)cc2c1=O`, the ED50 (commonly the dose that gives a 50% effect, or the effect in half of the subjects) in the experiment with Pseudomonas aeruginosa [1] was 6.7 mg/kg; in the experiment with Staphylococcus aureus [4] it was 5.82 mg/kg. Further, the minimal inhibitory concentration (MIC) is 0.78 µg/mL (≈ 2.23 µM) in experiment [2]; 0.39 µg/mL (≈ 1.12 µM) against Staphylococcus aureus [3]; 0.78 µg/mL (≈ 2.23 µM) with Pseudomonas aeruginosa [5]; 0.05 µg/mL (≈ 0.143 µM) against Escherichia coli; 0.05 µg/mL (≈ 0.143 µM) in the experiment with Proteus vulgaris; 0.025 µg/mL (≈ 0.0716 µM) against Salmonella typhimurium. The MIC against Bacillus subtilis turned out to be 0.1 µg/mL (≈ 0.286 µM); against Serratia marcescens it was 0.39 µg/mL (≈ 1.12 µM); against Pseudomonas aeruginosa [6], 0.78 µg/mL (≈ 2.23 µM); with Klebsiella pneumoniae, 0.025 µg/mL (≈ 0.0716 µM); against Staphylococcus aureus [7], 0.2 µg/mL (≈ 0.573 µM).
Consider `CC1CN(c2c(F)cc3c(=O)c(C(=O)O)cn(C4CC4)c3c2F)CCN1` (stereo unspecified), for which the ED50 in the experiment on Pseudomonas aeruginosa [1] turned out to be 8.84 mg/kg; in the experiment with Staphylococcus aureus [4], 2.21 mg/kg. The minimal inhibitory concentration (MIC) in experiment [2] stood at 0.78 µg/mL (≈ 2.15 µM); in the experiment on Staphylococcus aureus [3], 0.2 µg/mL (≈ 0.55 µM); in the experiment with Pseudomonas aeruginosa [5], 1.56 µg/mL (≈ 4.29 µM); against Escherichia coli, 0.05 µg/mL (≈ 0.138 µM); against Proteus vulgaris, 0.05 µg/mL (≈ 0.138 µM); with Salmonella typhimurium, 0.025 µg/mL (≈ 0.0688 µM). For the same compound, the MIC came out at 0.05 µg/mL (≈ 0.138 µM) in the experiment on Bacillus subtilis; 0.39 µg/mL (≈ 1.07 µM) against Serratia marcescens; 1.56 µg/mL (≈ 4.29 µM) against Pseudomonas aeruginosa [6]; 0.0125 µg/mL (≈ 0.0344 µM) against Klebsiella pneumoniae; 0.39 µg/mL (≈ 1.07 µM) in the experiment on Staphylococcus aureus [7].
As to `CC1CN(c2c(F)cc3c(=O)c(C(=O)O)cn(C4CC4)c3c2F)CC(C)N1O` (stereo unspecified), the median effective dose (ED50) with Pseudomonas aeruginosa [1] came out at 35.4 mg/kg; in the experiment with Staphylococcus aureus [4], 1.67 mg/kg. Moreover, the MIC in [2] turned out to be 0.39 µg/mL (≈ 0.991 µM); against Staphylococcus aureus [3], 0.2 µg/mL (≈ 0.508 µM); in the experiment on Pseudomonas aeruginosa [5], 12.5 µg/mL (≈ 31.8 µM); with Escherichia coli it was 0.78 µg/mL (≈ 1.98 µM); in the experiment with Proteus vulgaris, 0.39 µg/mL (≈ 0.991 µM); against Salmonella typhimurium, 0.78 µg/mL (≈ 1.98 µM). Further, the minimum inhibitory concentration (MIC) in the experiment with Bacillus subtilis was determined as 0.05 µg/mL (≈ 0.127 µM); in the experiment with Serratia marcescens, 6.25 µg/mL (≈ 15.9 µM); in the experiment on Pseudomonas aeruginosa [6] it was 12.5 µg/mL (≈ 31.8 µM); with Klebsiella pneumoniae, 0.1 µg/mL (≈ 0.254 µM); in the experiment on Staphylococcus aureus [7], 0.2 µg/mL (≈ 0.508 µM).
For `CC1CN(c2c(F)cc3c(=O)c(C(=O)O)cn(C4CC4)c3c2F)CCN1O` (stereo unspecified), the 50% effective dose (ED50) in the experiment on Pseudomonas aeruginosa [1] came out at 22.9 mg/kg; in the experiment on Staphylococcus aureus [4], 1.67 mg/kg. Also, the MIC in [2] stood at 0.78 µg/mL (≈ 2.06 µM); in the experiment on Staphylococcus aureus [3] it was 0.2 µg/mL (≈ 0.527 µM); in the experiment on Pseudomonas aeruginosa [5], 3.13 µg/mL (≈ 8.25 µM); in the experiment with Escherichia coli, 0.1 µg/mL (≈ 0.264 µM); against Proteus vulgaris, 0.1 µg/mL (≈ 0.264 µM); in the experiment on Salmonella typhimurium, 0.05 µg/mL (≈ 0.132 µM). For the same compound, the MIC is 0.025 µg/mL (≈ 0.0659 µM) in the experiment on Bacillus subtilis; 0.78 µg/mL (≈ 2.06 µM) in the experiment with Serratia marcescens; 3.13 µg/mL (≈ 8.25 µM) in the experiment on Pseudomonas aeruginosa [6]; 0.025 µg/mL (≈ 0.0659 µM) in the experiment on Klebsiella pneumoniae; 0.39 µg/mL (≈ 1.03 µM) with Staphylococcus aureus [7].
Consider `O=C(O)c1cn(C2CC2)c2c(F)c(N3CCN(O)CC3)c(F)cc2c1=O`, for which the 50% effective dose (ED50) in the experiment with Pseudomonas aeruginosa [1] turned out to be 4.81 mg/kg; in the experiment on Staphylococcus aureus [4], 3.34 mg/kg. The MIC in experiment [2] is 0.78 µg/mL (≈ 2.14 µM); against Staphylococcus aureus [3] it was 0.39 µg/mL (≈ 1.07 µM); in the experiment on Pseudomonas aeruginosa [5], 1.56 µg/mL (≈ 4.27 µM); against Escherichia coli it was 0.1 µg/mL (≈ 0.274 µM); against Proteus vulgaris it was 0.05 µg/mL (≈ 0.137 µM); against Salmonella typhimurium, 0.025 µg/mL (≈ 0.0684 µM). Also, the MIC with Bacillus subtilis is 0.05 µg/mL (≈ 0.137 µM); in the experiment on Serratia marcescens, 0.78 µg/mL (≈ 2.14 µM); in the experiment with Pseudomonas aeruginosa [6], 1.56 µg/mL (≈ 4.27 µM); against Klebsiella pneumoniae, 0.025 µg/mL (≈ 0.0684 µM); in the experiment with Staphylococcus aureus [7], 0.39 µg/mL (≈ 1.07 µM).
With `O=C(O)c1cn(C2CC2)c2cc(N3CCNCC3)c(F)cc2c1=O` [CIPROFLOXACIN], the 50% effective dose (ED50) with Pseudomonas aeruginosa [1] was 30.8 mg/kg; in the experiment with Staphylococcus aureus [4], 35.4 mg/kg. Also, the MIC was determined as 1.56 µg/mL (≈ 4.71 µM) in [2]; 0.78 µg/mL (≈ 2.35 µM) in the experiment with Staphylococcus aureus [3]; 0.78 µg/mL (≈ 2.35 µM) in the experiment with Pseudomonas aeruginosa [5]; 0.05 µg/mL (≈ 0.151 µM) with Proteus vulgaris; 0.025 µg/mL (≈ 0.0754 µM) in the experiment on Salmonella typhimurium; 0.1 µg/mL (≈ 0.302 µM) against Bacillus subtilis. The MIC was found to be 0.39 µg/mL (≈ 1.18 µM) in the experiment with Serratia marcescens, 0.78 µg/mL (≈ 2.35 µM) with Pseudomonas aeruginosa [6], 0.025 µg/mL (≈ 0.0754 µM) with Klebsiella pneumoniae and 0.39 µg/mL (≈ 1.18 µM) in the experiment on Staphylococcus aureus [7].
Consider `CCn1cc(C(=O)O)c(=O)c2cc(F)c(N3CCNCC3)cc21` [NORFLOXACIN], for which the results for the ED50 in the experiment with Pseudomonas aeruginosa [1] and in the experiment with Staphylococcus aureus [4] were 107 mg/kg and 91.7 mg/kg, respectively. Moreover, the MIC turned out to be 3.13 µg/mL (≈ 9.8 µM) in experiment [2]; 1.56 µg/mL (≈ 4.89 µM) in the experiment on Staphylococcus aureus [3]; 3.13 µg/mL (≈ 9.8 µM) in the experiment with Pseudomonas aeruginosa [5]; 0.39 µg/mL (≈ 1.22 µM) against Escherichia coli; 0.2 µg/mL (≈ 0.626 µM) against Proteus vulgaris; 0.1 µg/mL (≈ 0.313 µM) in the experiment on Salmonella typhimurium. Besides, the MIC was found to be 0.39 µg/mL (≈ 1.22 µM) against Bacillus subtilis; 0.78 µg/mL (≈ 2.44 µM) against Serratia marcescens; 3.13 µg/mL (≈ 9.8 µM) against Pseudomonas aeruginosa [6]; 0.1 µg/mL (≈ 0.313 µM) against Klebsiella pneumoniae; 0.39 µg/mL (≈ 1.22 µM) in the experiment with Staphylococcus aureus [7].
For `CC1COc2c(N3CCN(C)CC3)c(F)cc3c(=O)c(C(=O)O)cn1c23` (stereo unspecified) [OFLOXACIN], the median effective dose (ED50) in the experiment on Pseudomonas aeruginosa [1] worked out at 54.5 mg/kg; in the experiment with Staphylococcus aureus [4], 8.84 mg/kg. The MIC in experiment [2] worked out at 0.78 µg/mL (≈ 2.16 µM); in the experiment with Staphylococcus aureus [3], 0.78 µg/mL (≈ 2.16 µM); in the experiment with Pseudomonas aeruginosa [5], 3.13 µg/mL (≈ 8.66 µM); with Escherichia coli it was 0.2 µg/mL (≈ 0.553 µM); in the experiment with Proteus vulgaris it was 0.1 µg/mL (≈ 0.277 µM); in the experiment on Salmonella typhimurium it was 0.1 µg/mL (≈ 0.277 µM). The MIC was determined as 0.2 µg/mL (≈ 0.553 µM) against Bacillus subtilis; 0.78 µg/mL (≈ 2.16 µM) in the experiment with Serratia marcescens; 3.13 µg/mL (≈ 8.66 µM) against Pseudomonas aeruginosa [6]; 0.1 µg/mL (≈ 0.277 µM) with Klebsiella pneumoniae; 0.39 µg/mL (≈ 1.08 µM) against Staphylococcus aureus [7].
